Legend:
[1] = system: platelet aggregation; conditions: humans, 100 mg b.i.d., at 4, 12 and 24 h; cited from earlier work
[2] = Rat free systemic exposure in carcinogenicity study; format: in vivo
Procedure, shortened: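 Satellite carcinogenicity rats (10 per sex per dose) dosed orally at 20, 60 or 180/120 mg/kg/day. Heparinised blood taken on Days 1 and 3 and in Weeks 26 and 52, at 2–24 h post-dose (3 rats per sex per time point). Analysed by protein precipitation and LC-MS/MS.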

[3] = system: TA1535 TA100 TA102 TA98 TA1537; assay: Ames in vitro assay; format: cell-based, Salmonella
Procedure, shortened: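 Genotoxicity screens. Ames: Salmonella strains exposed to 3–3000 μg/plate with and without metabolic activation; read-out was reverse-mutation frequency. Mouse lymphoma: L5178Y/TK+ cells treated for 4 h with S9 (15.7–41.8 μg/mL), for 4 h without S9 (5.23–15.7 μg/mL), and for 24 h without S9; read-out was clone number. Micronucleus: male and female Alderly Park rats given 2000 mg/kg; micronuclei scored 24 or 48 h post-dose.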

[4] = Protein binding, human; format: in vitro ADME

Structure (SMILES): CCCSc1nc(N[C@@H]2C[C@H]2c2ccc(F)c(F)c2)c2nnn([C@@H]3C[C@H](OCCO)[C@@H](O)[C@H]3O)c2n1 [Ticagrelor]
- Inhibition of platelet aggregation [1]: greater than 90%
- Rat free systemic exposure maximal concentration (Cmax) ([2]; high dose group, based on 99.0% protein binding): 0.502 µM
- Rat free systemic exposure Cmax ([2]; low dose group): 0.043 µM
- Rat free systemic exposure Cmax ([2]; mid dose group): 0.157 µM
- Ames in vitro assay: Conclusion [3]: Negative
- Ames in vitro assay: Results ([3]; 3–3000 μg/plate, with or without metabolic activation): No increased frequency of reverse mutations with or without metabolic activation
- fraction unbound [4]: 0.008
